{"source": "ChEMBL document CHEMBL6087468", "about": "“TKK130 is a 3-Hydroxy-Propanamidine (HPA) with Potent Antimalarial In Vivo Activity and a High Barrier to Resistance” (J Med Chem, 2025)", "key": {"[1]": {"experiment": "Plasma stability at 37 °C measured as remaining drug at 4 hrs sampled in triplicate (concentration 25 ng/mL 2 (TKK130))", "format": "ADME, cell-free", "conditions": "human, at 25 ng/mL, read-out: Stability", "in_short": "(§1)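 Fresh EDTA human plasma warmed to 37 °C, spiked to 25 ng/mL (0.5% methanol final), split into three fractions, shaken at 37 °C. Samples at 0, 2, 4, 6, 24, 48 h precipitated with ice-cold acetonitrile containing internal standard; LC–MS/MS. Recovery = analyte/IS area ratio relative to 0 h; triplicate.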"}, "[2]": {"experiment": "Tmax in mouse infected with Plasmodium berghei at 30 mg/kg, po", "format": "ADME, organism-based", "conditions": "in vivo", "in_short": "(§2)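 Infected mice (n = 2 per dose) given a single oral dose of 3, 10 or 30 mg/kg; blood sampled as dried blood spots at 1, 4 and 24 h post-dose, diluted before LC–MS analysis against whole-blood dried-spot calibration (1.56–800 ng/mL) with QCs; tmax from concentration–time profiles.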"}, "[3]": {"experiment": "Unbound drug concentration in plasma (unknown origin) at 25 ng/ml measured after 24 hrs by standard equilibrium dialysis assay", "format": "ADME, cell-free", "in_short": "(§3)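 Standard equilibrium dialysis (6 kDa regenerated cellulose membrane): donor plasma spiked at 25 ng/mL, acceptor 0.9% saline, 24 h at 37 °C. Acetonitrile precipitation of plasma, methanol added to acceptor; LC–MS/MS with calibration curves in each medium; fraction bound corrected for volume shift; triplicate; itraconazole reference.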"}, "[4]": {"experiment": "Tmax in mouse infected with Plasmodium berghei at 10 mg/kg, po", "format": "ADME, organism-based", "conditions": "in vivo", "in_short": "as §2"}, "Plasmodium berghei [5]": {"system": "Plasmodium berghei", "experiment": "In vivo antiplasmodial activity against Plasmodium berghei infected mouse model assessed as parasitemia suppression in blood at 10 mg/kg, po treated 4 times measured at 96 hrs post infection by fluorescence-activated cell sorting (FACS) analysis", "format": "functional"}, "Plasmodium falciparum [6]": {"system": "Plasmodium falciparum", "experiment": "Antimalarial activity against Plasmodium falciparum K1 infected in human erythrocytes assessed as inhibition of parasite growth measured after 48 hrs incubation by [3H]hypoxanthine incorporation assay", "format": "functional, organism-based", "conditions": "K1, Erythrocyte"}, "[7]": {"experiment": "Unbound drug concentration in plasma (unknown origin) at 25 ng/ml measured after 24 hrs by dilution method", "format": "ADME, cell-free", "in_short": "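Equilibrium dialysis with donor plasma diluted 1:10 or 1:20 in 0.9% saline, spiked at 25 ng/mL, against 0.9% saline acceptor for 24 h at 37 °C. Concentrations by LC–MS/MS against diluted-plasma calibration curves; unbound fraction (acceptor/donor) back-calculated to undiluted plasma; triplicate; itraconazole reference.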"}, "Plasmodium berghei [8]": {"system": "Plasmodium berghei", "experiment": "In vivo antiplasmodial activity against Plasmodium berghei infected mouse model assessed as parasitemia suppression in blood at 50 mg/kg, po treated 4 times measured at 96 hrs post infection by fluorescence-activated cell sorting (FACS) analysis", "format": "functional"}, "[9]": {"experiment": "Plasma stability at 37 °C measured as remaining drug at 48 hrs sampled in triplicate (concentration 25 ng/mL 2 (TKK130))", "format": "ADME, cell-free", "conditions": "human, at 25 ng/mL, read-out: Stability", "in_short": "as §1"}, "Hemozoin": {"system": "Hemozoin", "experiment": "Inhibition of beta-hematin formation assessed as formation of bis-pyridyl heme complex incubated for 4 to 5 hrs by Nonidet-40 based plate reader assay"}, "Plasmodium berghei [10]": {"system": "Plasmodium berghei", "experiment": "In vivo antiplasmodial activity against Plasmodium berghei infected mouse model assessed as parasitemia suppression in blood at 30 mg/kg, po treated 4 times measured at 96 hrs post infection by fluorescence-activated cell sorting (FACS) analysis", "format": "functional"}, "Plasmodium falciparum [11]": {"system": "Plasmodium falciparum", "experiment": "Induction of resistance development in Plasmodium falciparum Dd2 Pol delta at 2 x 10^9 initial inoculum per flask at 9 nM measured on day 4 by single-step selection assay", "format": "functional, organism-based"}, "[12]": {"experiment": "Plasma stability at 37 °C measured as remaining drug at 24 hrs sampled in triplicate (concentration 25 ng/mL 2 (TKK130))", "format": "ADME, cell-free", "conditions": "human, at 25 ng/mL, read-out: Stability", "in_short": "as §1"}, "[13]": {"experiment": "Cmax in mouse infected with Plasmodium berghei at 3 mg/kg, po", "format": "ADME, organism-based", "conditions": "in vivo", "in_short": "(§4)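 Single oral dose to P. berghei-infected mice, 2 mice per dose group. Blood sampled at 1, 4 and 24 h post-dose as dried blood spots, plus a blank \"0 h\" reading. Spots diluted 1:5 (3, 10 mg/kg) or 1:10 (30 mg/kg), then quantified by LC–MS/MS against a whole-blood calibration of 1.56–800 ng/mL with QCs at three levels.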"}, "Plasmodium berghei [14]": {"system": "Plasmodium berghei", "experiment": "In vivo antiplasmodial activity against Plasmodium berghei infected mouse model assessed as curation rate at 50 mg/kg, po treated 4 times measured at 96 hrs post infection by fluorescence-activated cell sorting (FACS) analysis", "format": "functional"}, "[15]": {"experiment": "Plasma protein binding in plasma (unknown origin) at 25 ng/ml measured after 24 hrs by standard equilibrium dialysis assay", "format": "ADME, cell-free", "conditions": "read-out: PPB (converted)", "in_short": "as §3"}, "Plasmodium berghei [16]": {"system": "Plasmodium berghei", "experiment": "In vivo antiplasmodial activity against Plasmodium berghei infected mouse model assessed as curation rate at 3 mg/kg, po treated 4 times measured at 96 hrs post infection by fluorescence-activated cell sorting (FACS) analysis", "format": "functional"}, "[17]": {"experiment": "Metabolic stability in human liver microsomes assessed as intrinsic clearance at 50 ug/ml measured up to 60 mins", "format": "ADME, Microsome", "conditions": "microsomes, 1 h, dose 50 µg/ml", "in_short": "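Pooled human liver microsomes (150 donors) in 0.1 M potassium phosphate buffer pH 7.4, cosolvent method, analyte at 1 μM final; reactions stopped with ice-cold acetonitrile at 0, 15, 30, 45, 60 min; LC–MS/MS. Clint from ke (negative slope of ln peak-area ratio vs time) via t1/2 = ln2/ke; triplicate; no-cofactor negative control and blank run.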"}, "Plasmodium berghei [18]": {"system": "Plasmodium berghei", "experiment": "In vivo antiplasmodial activity against Plasmodium berghei infected mouse model assessed as mean survival time at 30 mg/kg, po treated 4 times measured at 96 hrs post infection by fluorescence-activated cell sorting (FACS) analysis (reference value: 4 days)", "format": "functional"}, "[19]": {"experiment": "AUC (0 to t) in mouse infected with Plasmodium berghei at 30 mg/kg, po", "format": "ADME, organism-based", "conditions": "in vivo", "in_short": "as §4"}, "Plasmodium falciparum [20]": {"system": "Plasmodium falciparum", "experiment": "Antimalarial activity against chloroquine, sulfadoxine, and pyrimethamine-resistant Plasmodium falciparum Dd2 infected in erythrocyte assessed as reduction in number of viable parasites at 10 times IC50 concentration treated for 120 hrs followed by allowed to recover in drug-free medium for 28 days by HRP2-ELISA analysis", "format": "functional, organism-based"}, "[21]": {"experiment": "Cmax in mouse infected with Plasmodium berghei at 30 mg/kg, po", "format": "ADME, organism-based", "conditions": "in vivo", "in_short": "as §4"}, "Plasmodium falciparum [22]": {"system": "Plasmodium falciparum", "experiment": "Antimalarial activity against wild type Plasmodium falciparum Dd2 infected in human erythrocytes assessed as inhibition of parasite growth measured after 72 hrs incubation by [3H]hypoxanthine incorporation assay", "format": "functional, organism-based", "conditions": "Dd2, Erythrocyte", "in_short": "(§5)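 Dd2 parent line, and mutants made from it by gene editing or drug selection. Growth inhibition measured by the 72 h [3H]hypoxanthine incorporation assay at Swiss TPH. Values are means of 2 independent biological replicates.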"}, "[23]": {"experiment": "AUC (0 to t) in mouse infected with Plasmodium berghei at 3 mg/kg, po", "format": "ADME, organism-based", "conditions": "in vivo", "in_short": "as §4"}, "Plasmodium falciparum [24]": {"system": "Plasmodium falciparum", "experiment": "Antimalarial activity against chloroquine, sulfadoxine, and pyrimethamine-resistant Plasmodium falciparum Dd2 infected in erythrocyte assessed as reduction in number of viable parasites at 10 times IC50 concentration treated for 24 hrs followed by allowed to recover in drug-free medium for 28 days by HRP2-ELISA analysis", "format": "functional, organism-based"}, "Plasmodium falciparum [25]": {"system": "Plasmodium falciparum", "experiment": "Antimalarial activity against Plasmodium falciparum Dd2 DDD107498 harboring PfeEF2 mutant infected in human erythrocytes assessed as inhibition of parasite growth measured after 72 hrs incubation by [3H]hypoxanthine incorporation assay", "format": "functional, organism-based", "conditions": "Dd2 DDD107498, Erythrocyte", "in_short": "as §5"}, "Plasmodium berghei [26]": {"system": "Plasmodium berghei", "experiment": "In vivo antiplasmodial activity against Plasmodium berghei infected mouse model assessed as curation rate at 30 mg/kg, po treated 4 times measured at 96 hrs post infection by fluorescence-activated cell sorting (FACS) analysis", "format": "functional"}}, "note": "Activity calls are given as the source filed them. No cut-off for these calls is given here.", "data": [{"compound": "Cl.N=C(CC(O)c1cc2c(F)cc(F)cc2c2cc(C(F)(F)F)ccc12)Nc1ccc(F)cc1", "note": "(configuration not stated)", "values": [{"measurement": "remaining at 4 h, 25 ng/mL", "setting": "[1]", "result": 89.1, "unit": "%"}, {"measurement": "Tmax", "setting": "[2]", "result": 4, "unit": "h"}, {"measurement": "Cp(f)", "setting": "[3]", "result": 0.2, "unit": "%"}, {"measurement": "Tmax", "setting": "[4]", "result": 4, "unit": "h"}, {"measurement": "Activity", "setting": "Plasmodium berghei [5]", "result": 99.9, "unit": "%"}, {"measurement": "IC50", "setting": "Plasmodium falciparum [6]", "result": 3, "unit": "nM"}, {"measurement": "Cp(f)", "setting": "[7]", "result": 0.4, "unit": "%"}, {"measurement": "Activity", "setting": "Plasmodium berghei [8]", "result": 99.8, "unit": "%"}, {"measurement": "remaining at 48 h, 25 ng/mL", "setting": "[9]", "result": 59.4, "unit": "%"}, {"measurement": "IC50", "setting": "Hemozoin", "result": 9400, "unit": "nM"}, {"measurement": "Activity", "setting": "Plasmodium berghei [10]", "result": 99.8, "unit": "%"}, {"measurement": "Activity", "setting": "Plasmodium falciparum [11]", "result": "Active; No Subsequent Parasite Growth Observed"}, {"measurement": "remaining at 24 h, 25 ng/mL", "setting": "[12]", "result": 76.4, "unit": "%"}, {"measurement": "Cmax", "setting": "[13]", "result": 216, "unit": "ng/mL"}, {"measurement": "Activity", "setting": "Plasmodium berghei [14]", "result": 100, "unit": "%"}, {"measurement": "fraction unbound at 24 h, 25 ng/ml", "setting": "[15]", "result": "< 0.002"}, {"measurement": "Activity", "setting": "Plasmodium berghei [16]", "result": 0, "unit": "%"}, {"measurement": "CLint", "setting": "[17]", "result": 1.8, "unit": "µL/min/mg"}, {"measurement": "MSD", "setting": "Plasmodium berghei [18]", "result": 30, "unit": "days"}, {"measurement": "AUC(0-t)", "setting": "[19]", "result": 40900, "unit": "ng·h/mL"}, {"measurement": "Activity", "setting": "Plasmodium falciparum [20]", "result": "Active"}, {"measurement": "Cmax", "setting": "[21]", "result": 2030, "unit": "ng/mL"}, {"measurement": "IC50", "setting": "Plasmodium falciparum [22]", "result": 15, "unit": "nM"}, {"measurement": "AUC(0-t)", "setting": "[23]", "result": 3770, "unit": "ng·h/mL"}, {"measurement": "Activity", "setting": "Plasmodium falciparum [24]", "result": "Active; Compound Exhibited Fast-Acting Than Dihydroartemisinin"}, {"measurement": "IC50", "setting": "Plasmodium falciparum [25]", "result": 16, "unit": "nM"}, {"measurement": "Activity", "setting": "Plasmodium berghei [26]", "result": 100, "unit": "%"}]}]}
